pKi: −log10 of the molar value.
How the values were obtained:
[1] = target: T1, Amine oxidase [flavin-containing] B (Bos taurus, UniProt P56560); assay: K inact/KI against Monoamine oxidase B
T1 sequence (P56560 whole entry): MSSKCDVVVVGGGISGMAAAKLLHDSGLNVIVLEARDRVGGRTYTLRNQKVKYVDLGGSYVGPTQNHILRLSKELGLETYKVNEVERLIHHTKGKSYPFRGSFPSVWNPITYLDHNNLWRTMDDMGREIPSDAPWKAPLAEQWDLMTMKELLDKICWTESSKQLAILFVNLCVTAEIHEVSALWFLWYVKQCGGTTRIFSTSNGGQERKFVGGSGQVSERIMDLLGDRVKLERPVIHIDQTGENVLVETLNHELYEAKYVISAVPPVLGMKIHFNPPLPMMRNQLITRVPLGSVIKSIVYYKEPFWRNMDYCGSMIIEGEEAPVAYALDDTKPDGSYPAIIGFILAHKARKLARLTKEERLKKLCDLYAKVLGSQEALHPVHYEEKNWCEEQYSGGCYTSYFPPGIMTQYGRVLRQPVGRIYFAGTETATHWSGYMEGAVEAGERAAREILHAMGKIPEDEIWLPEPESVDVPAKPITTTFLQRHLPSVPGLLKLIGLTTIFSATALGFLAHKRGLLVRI
How it was run: (§1)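 MAO B (20 μL of 2.6 mg/mL) was added to the amine hydrochloride at various concentrations, in 100 mM Tris pH 9.0 with 4% v/v DMSO. The mixture was incubated at 25 °C. At intervals an aliquot was diluted 1:50 into 1.0 mM benzylamine in the same buffer, and activity was read as the change in absorbance at 250 nm. Activity is expressed relative to a no-inactivator DMSO control. K_I and k_inact were derived by the Kitz–Wilson method.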

[2] = target: T1, Amine oxidase [flavin-containing] B; assay: Inhibition constant was evaluated against mitochondrial Monoamine oxidase B; how it was run: as §1
[3] = target: T1, Amine oxidase [flavin-containing] B; assay: Inactivation constant was determined against mitochondrial Monoamine oxidase B; how it was run: as §1

| SMILES | kinact/KI [1] [M⁻¹ s⁻¹] | pKi [2] | kinact [3] [s⁻¹] |
| --- | --- | --- | --- |
| NCC12C3C4C1C1C2C3C41c1ccccc1 (centres undefined) | 105 | 3.92 | 0.0125 |
| NCC12C3C4C1C1C2C3C41C1CC1 (centres undefined) | 18.3 | 3.59 | 0.00467 |
| NCC12C3C4C5C3C1C5C42 (centres undefined) | 3.17 | 3.77 | 0.00055 |

Source: ChEMBL document CHEMBL1129988, “4-substituted cubylcarbinylamines: a new class of mechanism-based monoamine oxidase B inactivators” (J Med Chem, 1997)
